Source: article PMC9053952 (RSC Advances, 2020)
“Also recorded” adds a separate entry of the source. Starred links: 1 amine or outer side, 2 acyl side, 3 side chain; linkers in the order of their positions; H or OH if unused. Non-standard residues stand in square brackets, D forms with d. Residues, ends and D or L forms follow the SMILES beside them. *: point of attachment. X2 = COc1ccc([N+]2=NC(C#N)=NN(c3ccc(-c4cn(CCCC[C@H](N[*:1])C(=O)[*:2])nn4)cc3)[B-]2(F)F)cc1; Octanoyl = CCCCCCCC(=O)*; Dap = NC[C@H](N)C(=O)O

Assays:
[1] = tested on: parental OVCAR-8 cells; assay: Confocal fluorescence microscopy of parental OVCAR-8 cells; assay type: cell-based; conditions: low expression of GHSR-1a
In short: (§1)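 OVCAR-8 cells, either stably transfected with GHSR-1a or parental, were detached with trypsin-free dissociation buffer and seeded at 50 000 cells/well on coverslips. They were cultured overnight in RPMI/10% FBS at 37 °C, 5% CO2. Test compound at 0.1 μM was added in serum-free RPMI for 1 h at 37 °C. Cells were washed three times with PBS, fixed in 4% paraformaldehyde and mounted with DAPI. Confocal settings: ex 559 nm, em 598–698 nm; 40× and 60× objectives.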

[2] = Photophysical properties; assay type: physicochemical; conditions: in DMSO; for λabs (absorption maximum): UV-Vis spectrophotometer; for ΦF (fluorescence quantum yield): comparative method, [Ru(bpy)3][PF6]2 as relative standard
In short: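 Measurements were made in DMSO. UV-Vis absorption and excitation/emission spectra were recorded. Molar extinction coefficient was taken from the slope of absorbance versus concentration over seven solutions of known concentration. Fluorescence quantum yield was determined by the comparative method against the [Ru(bpy)3][PF6]2 standard.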

[3] = biological target: GHSR-1a (Homo sapiens, UniProt Q92847); assay: Radioligand competitive binding assay, GHSR-1a
In short: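 Competition binding used membranes from HEK293 cells transiently transfected with GHSR-1a (50 000 cells/tube) and human [125I]-ghrelin(1–28) (15 000 cpm/tube). Test peptide was run at 10−11 to 10−5 M, with incubation for 20 min at 550 rpm. Unbound radioligand was removed and bound activity gamma-counted. Human ghrelin(1–28) served as reference. IC50 came from nonlinear regression; assays were run in triplicate.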

[4] = tested on: OVCAR-8 cells stably transfected with GHSR-1a; assay: Confocal fluorescence microscopy of OVCAR-8 cells transfected with GHSR-1a; assay type: cell-based; conditions: 0.1 μM, 1 h, 37 °C
In short: as §1

[5] = tested on: PC-3 cells; assay: Confocal fluorescence microscopy of PC-3 cells; assay type: cell-based; conditions: 0.5 μM, 1 h, 37 °C
In short: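 PC-3 cells, with native GRPR, were detached with trypsin-free dissociation buffer and seeded at 50 000 cells/well on coverslips. They were cultured overnight in F-12K/10% FBS at 37 °C, 5% CO2. Test compound at 0.5 μM was added in serum-free F-12K for 1 h at 37 °C, alone or with a 10-fold molar excess of the unlabelled parent peptide as blocker. Cells were PBS-washed three times, fixed in 4% paraformaldehyde and mounted with DAPI. Confocal settings: ex 559 nm, em 605–705 nm.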

[6] = biological target: GRPR (Homo sapiens, UniProt P30550); assay: Radioligand competitive binding assay, GRPR
In short: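 Whole-cell competition binding used PC-3 cells (500 000/vial) grown in F-12K/10% FBS, with [125I]Tyr4-bombesin as radioligand. Test peptide was run at 10−12 to 10−6 M, shaking at 550 rpm for 1 h at 37 °C. Cells were centrifuged, the pellet washed with 50 mM Tris pH 7.4, and bound activity gamma-counted. IC50 came from nonlinear regression; assays were run in triplicate.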

[7] = tested on: GRPR in PC-3 cells; assay: Blocking study in PC-3 cells with parent peptide 3; assay type: cell-based; conditions: 0.5 μM 7, 1 h, 37 °C; 10-fold molar excess of 3

Chain of GRPR (P30550 whole entry): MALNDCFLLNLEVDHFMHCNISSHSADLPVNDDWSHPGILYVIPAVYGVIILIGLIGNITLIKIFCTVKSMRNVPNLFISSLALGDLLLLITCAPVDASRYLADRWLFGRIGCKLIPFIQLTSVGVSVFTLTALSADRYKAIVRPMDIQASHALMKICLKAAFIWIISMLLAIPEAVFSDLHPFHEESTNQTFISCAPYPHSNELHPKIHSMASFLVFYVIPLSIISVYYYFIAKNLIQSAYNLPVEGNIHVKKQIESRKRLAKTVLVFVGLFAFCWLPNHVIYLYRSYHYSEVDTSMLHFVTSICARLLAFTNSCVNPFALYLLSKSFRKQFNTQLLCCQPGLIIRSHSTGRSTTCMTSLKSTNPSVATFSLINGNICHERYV
Chain of GHSR-1a (Q92847 whole entry): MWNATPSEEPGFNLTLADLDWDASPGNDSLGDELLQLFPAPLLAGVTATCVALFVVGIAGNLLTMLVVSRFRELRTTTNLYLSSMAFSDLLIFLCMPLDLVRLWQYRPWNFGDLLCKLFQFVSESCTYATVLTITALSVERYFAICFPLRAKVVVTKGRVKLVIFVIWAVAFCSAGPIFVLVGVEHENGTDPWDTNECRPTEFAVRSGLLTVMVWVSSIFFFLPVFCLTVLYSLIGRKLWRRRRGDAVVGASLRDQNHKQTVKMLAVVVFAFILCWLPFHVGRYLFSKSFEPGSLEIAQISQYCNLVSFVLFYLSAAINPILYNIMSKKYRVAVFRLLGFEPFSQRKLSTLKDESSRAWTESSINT

| Compound | cellular uptake (red emission) [1] | λem (emission maximum) [2] [nm] | λabs (absorption maximum) [2] [nm] | ΦF (fluorescence quantum yield) [2] [%] | IC50 [3] [nM] | receptor affinity relative to parent peptide (in words) ([3]; vs parent peptide 2, GHSR-1a) | specific binding for GHSR-1a by confocal fluorescence microscopy [4] | ε (molar extinction coefficient) ([2]; slope of absorbance against concentration, seven solutions) | specific binding for GRPR by confocal fluorescence microscopy [5] | IC50 [6] [nM] | receptor affinity relative to parent peptide (in words) ([6]; vs parent peptide 3, GRPR) | displacement by parent peptide 3 [7] |
| --- | --- | --- | --- | --- | --- | --- | --- | --- | --- | --- | --- | --- |
| CCCCCCCC(=O)NC[C@H](NC(=O)[C@H](CO)NC(=O)CN)C(=O)N[C@@H](Cc1ccccc1)C(=O)N[C@@H](CC(C)C)C(=O)N[C@@H](CO)C(=O)N1CCC[C@H]1C(=O)N[C@H](C(=O)N[C@@H](CCCCn1cc(-c2ccc(N3N=C(C#N)N=[N+](c4ccc(OC)cc4)[B-]3(F)F)cc2)nn1)C(N)=O)[C@@H](C)O [Compound 5, [Dpr(octanoyl)^3,Thr^8,Lys(triazole-formazanate)^9]ghrelin(1–9)] (H-GS[Dap](Octanoyl)FLSPT[X2]-NH2; N-terminus assumed) | minimal uptake of 5 | 688 | 560 | 21 | 89 | decrease in receptor affinity | specific binding of 5 for GHSR-1a |  |  |  |  |  |
| CCCC[C@H](NC(=O)[C@H](Cc1ccccc1)NC(=O)[C@H](Cc1c[nH]cn1)NC(=O)CCNC(=O)[C@@H](NC(=O)[C@H](C)NC(=O)[C@H](Cc1c[nH]c2ccccc12)NC(=O)[C@H](CCC(N)=O)NC(=O)[C@@H](Cc1ccccc1)NC(=O)COCC(=O)NCCOCCOCCOCCOCCOCCOCCOCCOCCn1cc(-c2ccc([N+]3=NC(C#N)=NN(c4ccc(OC)cc4)[B-]3(F)F)cc2)nn1)C(C)C)C(N)=O [Compound 7] (HELM PEPTIDE1{[COc1ccc(N2N=C(C#N)N=[N+](c3ccc(-c4cn(CCOCCOCCOCCOCCOCCOCCOCCOCCNC(=O)COCC(=O)[*:2])nn4)cc3)[B-]2(F)F)cc1].[dF].Q.W.A.V.[bAla].H.F.[Nle].[am]}$$$$V2.0) |  | 690 | 555 | 12 |  |  |  | 31 900 M^−1 cm^−1 | analogue 7 for GRPR was demonstrated; also recorded: specific binding of analogue 7 to GRPR | 16.3 | decrease in receptor affinity | displacement of 7 by 10-fold molar excess of 3 |
